Experimental data reported in ChEMBL document CHEMBL4689842, “EUbOPEN Chemogenomics Library wave 1” (2021).
Several values for one entry are separate records, joined by “and”; a condition that tells them apart may be missing. Equal entries are not always repeated.

System: U2OS
Assay: Multiplex assay against U2OS
Format: toxicity, cell-based
Details: human
How it was run: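 Hoechst33342, BioTracker Green Microtubule Cytoskeleton Dye, MitoTracker Red and Annexin V Alexa Fluor 680 were added to live cells at seeding, and imaging on a CQ1 microscope at 37°C and 5% CO2 followed compound addition. Gating by CellPathfinder machine learning separated cells into Hoechst high-intensity objects or normal cells, then normal cells into healthy, pyknosed or fragmented nuclei, then pyknosed cells into mitotic or apoptotic. Per cents of healthy-nucleus cells are reported for the tubulin, mitochondrial-mass and membrane-permeability phenotypes.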

[1] = 12 h, 1 µM, compound concentration 1 uM, replicate 1
[2] = 12 h, 1 µM, compound concentration 1 uM, replicate 2
[3] = 12 h, 10 µM, compound concentration 10 uM, replicate 1
[4] = 12 h, 10 µM, compound concentration 10 uM, replicate 2
[5] = 24 h, 1 µM, compound concentration 1 uM, replicate 1
[6] = 24 h, 1 µM, compound concentration 1 uM, replicate 2
[7] = 24 h, 10 µM, compound concentration 10 uM, replicate 1
[8] = 24 h, 10 µM, compound concentration 10 uM, replicate 2
[9] = 48 h, 10 µM, compound concentration 10 uM, replicate 1
[10] = 48 h, 10 µM, compound concentration 10 uM, replicate 2

CCOC(=O)Nc1cc(-c2ccc(C)c(NS(C)(=O)=O)c2)nn2c(C)nnc12
Population Apoptotic (%) [1]: 83% | Population Fragmented Nuclei (%) [1]: 7% | Population Healthy Nuclei (%) [1]: 89% | Population Hoechst High Intensity Objects (%) [1]: 2% | Population Membrane Permeable-Phenotype (%) [1]: 9% | Population Mitochondria Different-Phenotype (%) [1]: 27% | Population Mitotic Cells (%) [1]: 16% | Population Normal (%) [1]: 97% | Population Pyknosed Nuclei (%) [1]: 3% | Population Tubulin-Different-Phenotype (%) [1]: 26% | Total Cell Count [1]: 184 | Population Apoptotic (%) [2]: 100% | Population Fragmented Nuclei (%) [2]: 11% | Population Healthy Nuclei (%) [2]: 88% | Population Hoechst High Intensity Objects (%) [2]: 11% | Population Membrane Permeable-Phenotype (%) [2]: 7% | Population Mitochondria Different-Phenotype (%) [2]: 31% | Population Mitotic Cells (%) [2]: 0% | Population Normal (%) [2]: 88% | Population Pyknosed Nuclei (%) [2]: 0% | Population Tubulin-Different-Phenotype (%) [2]: 47% | Total Cell Count [2]: 152 | Population Apoptotic (%) [3]: 36% and 50% | Population Fragmented Nuclei (%) [3]: 7% and 3% | Population Healthy Nuclei (%) [3]: 85% and 87% | Population Hoechst High Intensity Objects (%) [3]: 4% and 3% | Population Membrane Permeable-Phenotype (%) [3]: 2% and 7% | Population Mitotic Cells (%) [3]: 63% and 50% | Population Normal (%) [3]: 95% and 96% | Population Pyknosed Nuclei (%) [3]: 7% and 8% | Total Cell Count [3]: 284 and 216 | Population Fragmented Nuclei (%) [4]: 8% and 6% | Population Healthy Nuclei (%) [4]: 86% and 89% | Population Hoechst High Intensity Objects (%) [4]: 2% and 10% | Population Membrane Permeable-Phenotype (%) [4]: 0% and 6% | Population Mitochondria Different-Phenotype (%) [4]: 11% and 29% | Population Mitotic Cells (%) [4]: 60% and 100% | Population Normal (%) [4]: 97% and 89% | Population Pyknosed Nuclei (%) [4]: 5% and 3% | Population Tubulin-Different-Phenotype (%) [4]: 89% and 30% | Total Cell Count [4]: 101 and 206 | Population Apoptotic (%) [5]: 22% | Population Fragmented Nuclei (%) [5]: 7% | Population Healthy Nuclei (%) [5]: 88% | Population Hoechst High Intensity Objects (%) [5]: 2% | Population Mitochondria Different-Phenotype (%) [5]: 32% | Population Mitotic Cells (%) [5]: 77% | Population Normal (%) [5]: 97% | Population Pyknosed Nuclei (%) [5]: 3% | Population Tubulin-Different-Phenotype (%) [5]: 32% | Total Cell Count [5]: 257 | Population Apoptotic (%) [6]: 20% | Population Fragmented Nuclei (%) [6]: 9% | Population Healthy Nuclei (%) [6]: 84% | Population Hoechst High Intensity Objects (%) [6]: 7% | Population Membrane Permeable-Phenotype (%) [6]: 4% | Population Mitochondria Different-Phenotype (%) [6]: 34% | Population Mitotic Cells (%) [6]: 80% | Population Normal (%) [6]: 92% | Population Pyknosed Nuclei (%) [6]: 5% | Population Tubulin-Different-Phenotype (%) [6]: 59% | Total Cell Count [6]: 195 | Population Fragmented Nuclei (%) [7]: 5% | Population Healthy Nuclei (%) [7]: 87% and 93% | Population Hoechst High Intensity Objects (%) [7]: 3% and 1% | Population Membrane Permeable-Phenotype (%) [7]: 1% and 4% | Population Mitochondria Different-Phenotype (%) [7]: 11% and 18% | Population Mitotic Cells (%) [7]: 88% and 33% | Population Normal (%) [7]: 96% and 98% | Population Pyknosed Nuclei (%) [7]: 7% and 3% | Total Cell Count [7]: 378 and 305 | Population Apoptotic (%) [8]: 28% and 53% | Population Fragmented Nuclei (%) [8]: 3% and 7% | Population Healthy Nuclei (%) [8]: 90% and 86% | Population Hoechst High Intensity Objects (%) [8]: 2% and 9% | Population Membrane Permeable-Phenotype (%) [8]: 0% and 5% | Population Mitochondria Different-Phenotype (%) [8]: 16% and 30% | Population Mitotic Cells (%) [8]: 71% and 46% | Population Normal (%) [8]: 97% and 90% | Population Pyknosed Nuclei (%) [8]: 5% and 6% | Population Tubulin-Different-Phenotype (%) [8]: 96% and 35% | Total Cell Count [8]: 137 and 273 | Population Apoptotic (%) [9]: 36% | Population Fragmented Nuclei (%) [9]: 5% | Population Healthy Nuclei (%) [9]: 91% | Population Hoechst High Intensity Objects (%) [9]: 1% | Population Mitochondria Different-Phenotype (%) [9]: 10% | Population Mitotic Cells (%) [9]: 63% | Population Normal (%) [9]: 98% | Population Pyknosed Nuclei (%) [9]: 3% | Population Tubulin-Different-Phenotype (%) [9]: 98% | Total Cell Count [9]: 662 | Population Apoptotic (%) [10]: 17% | Population Fragmented Nuclei (%) [10]: 2% | Population Healthy Nuclei (%) [10]: 90% | Population Hoechst High Intensity Objects (%) [10]: 2% | Population Membrane Permeable-Phenotype (%) [10]: 0% | Population Mitochondria Different-Phenotype (%) [10]: 12% | Population Mitotic Cells (%) [10]: 82% | Population Normal (%) [10]: 97% | Population Pyknosed Nuclei (%) [10]: 6% | Population Tubulin-Different-Phenotype (%) [10]: 91% | Total Cell Count [10]: 261
